Measurements as given in ChEMBL document CHEMBL1944541, “Novel inhibitors of nitric oxide synthase with antioxidant properties” (Eur J Med Chem, 2012).
Blank lines part the entries; values can stand above or below the compound they belong to.

Experiments:
[1] = test system: Radical scavenging activity; experiment: Antioxidant activity assessed as DPPH free radical scavenging activity at 50 uM after 10 mins relative to control; type: functional
Method in brief: (§1)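 Compounds in ethanol with DPPH radical, tested at 50, 100 and 500, held 10 min at room temperature. Absorbance read at 517 nm and reported as percent decrease against control. IC50 was calculated for selected compounds. Trolox served as reference. Standard deviation was ≤10% (n ≥ 3).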

Plasma [2] = experiment: Antioxidant activity in human plasma assessed as inhibition of Fe2+-induced lipid hydroperoxidation at 100 uM after 2 hrs by FOX assay relative to control; type: functional, cell-free
Method in brief: (§2)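 Plasma from a healthy donor: heparinized venous blood taken after an overnight fast, spun at 800 g for 20 min. Plasma was diluted 1:1 with oxygenated PBS and incubated 2 h at 37 °C with or without compound (10, 50, 100). Lipid hydroperoxides were measured by FOX assay (Fe2+→Fe3+ with xylenol orange, 560 nm), calibrated against H2O2. Results given as percent inhibition against untreated plasma.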

[3] = Antioxidant activity assessed as NADH oxidation-induced superoxide radical scavenging activity at 50 uM after 20 mins relative to control; type: functional
Method in brief: (§3)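 Superoxide generated without a Fenton-type reaction from NADH, EDTA/MnCl2 and β-mercaptoethanol in triethanolamine-diethanolamine buffer, pH 7.4 (1 mL). Compounds tested at 25, 50 and 100. […] IC50 was calculated. SOD (40 mU/ml) served as reference. SD ≤10% (n ≥ 3).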

Nitric oxide synthase 1 = Nitric oxide synthase 1 (Rattus norvegicus, UniProt P29476); experiment: Inhibition of rat recombinant nNOS expressed in baculovirus-infected Sf9 cells assessed as conversion of oxyhemoglobin to methemoglobin by UV spectrophotometer analysis
Nitric oxide synthase 3 = biological target: T1, Nitric oxide synthase 3 (Mus musculus, UniProt P70313); experiment: Inhibition of C57BL/6 mouse eNOS assessed as conversion of oxyhemoglobin to methemoglobin by UV spectrophotometer analysis
T1 sequence (P70313 whole entry): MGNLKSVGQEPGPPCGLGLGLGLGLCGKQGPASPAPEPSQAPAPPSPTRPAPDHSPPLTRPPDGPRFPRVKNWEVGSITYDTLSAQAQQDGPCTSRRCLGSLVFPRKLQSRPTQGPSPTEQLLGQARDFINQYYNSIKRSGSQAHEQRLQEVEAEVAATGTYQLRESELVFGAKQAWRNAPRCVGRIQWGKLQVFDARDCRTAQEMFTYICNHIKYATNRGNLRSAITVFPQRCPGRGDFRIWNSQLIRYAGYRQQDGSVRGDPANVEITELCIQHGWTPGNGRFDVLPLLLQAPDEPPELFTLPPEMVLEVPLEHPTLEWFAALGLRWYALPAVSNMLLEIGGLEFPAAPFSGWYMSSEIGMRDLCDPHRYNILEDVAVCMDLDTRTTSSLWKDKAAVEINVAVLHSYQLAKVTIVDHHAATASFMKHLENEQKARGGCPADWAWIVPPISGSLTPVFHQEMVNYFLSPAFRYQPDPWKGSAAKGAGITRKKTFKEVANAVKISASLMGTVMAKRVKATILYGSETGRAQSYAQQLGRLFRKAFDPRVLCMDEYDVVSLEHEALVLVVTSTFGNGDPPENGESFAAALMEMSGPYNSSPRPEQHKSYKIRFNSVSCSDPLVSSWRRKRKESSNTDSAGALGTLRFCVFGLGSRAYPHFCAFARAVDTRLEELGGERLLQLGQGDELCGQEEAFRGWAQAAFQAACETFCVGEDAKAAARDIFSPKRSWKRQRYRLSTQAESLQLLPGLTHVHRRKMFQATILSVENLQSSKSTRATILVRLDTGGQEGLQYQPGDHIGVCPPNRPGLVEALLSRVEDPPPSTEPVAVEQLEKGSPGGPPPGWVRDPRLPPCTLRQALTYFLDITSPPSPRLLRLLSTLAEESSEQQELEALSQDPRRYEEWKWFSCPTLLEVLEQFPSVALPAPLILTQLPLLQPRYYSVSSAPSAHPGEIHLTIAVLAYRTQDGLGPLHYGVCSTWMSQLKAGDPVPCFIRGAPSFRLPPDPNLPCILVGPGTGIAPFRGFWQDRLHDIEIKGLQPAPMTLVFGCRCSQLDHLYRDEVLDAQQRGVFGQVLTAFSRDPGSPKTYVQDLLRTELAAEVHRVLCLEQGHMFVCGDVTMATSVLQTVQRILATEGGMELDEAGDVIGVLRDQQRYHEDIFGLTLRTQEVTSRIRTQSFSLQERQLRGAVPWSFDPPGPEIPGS
Method in brief: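 eNOS from H5V mouse endothelial cells (passage 5, DMEM with 10% FCS, 37 °C, 5% CO2). Cells were sonicated in Tris-HCl pH 7.4 with EDTA, DTT and protease inhibitors, and the 20,000 g supernatant was used. Activity was followed as oxyhemoglobin→methemoglobin conversion in Hepes pH 7.4 with L-arginine, NADPH, FAD, BH4, Ca2+ and calmodulin. Compounds tested at 500, 100 and 50. Results reported as Ki or percent inhibition.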

Plasma [4] = experiment: Antioxidant activity in human plasma assessed as inhibition of Fe2+-induced lipid hydroperoxidation after 2 hrs by FOX assay; type: functional, cell-free
[5] = test system: Radical scavenging activity; experiment: Antioxidant activity assessed as DPPH free radical scavenging activity after 10 mins; type: functional; method in brief: as §1
[6] = Antioxidant activity assessed as NADH oxidation-induced superoxide radical scavenging activity at 100 uM after 20 mins relative to control; type: functional; method in brief: as §3
[7] = Antioxidant activity assessed as NADH oxidation-induced superoxide radical scavenging activity after 20 mins; type: functional; method in brief: as §3
Plasma [8] = experiment: Antioxidant activity in human plasma assessed as inhibition of Fe2+-induced lipid hydroperoxidation at 50 uM after 2 hrs by FOX assay relative to control; type: functional, cell-free; method in brief: as §2
[9] = test system: Radical scavenging activity; experiment: Antioxidant activity assessed as DPPH free radical scavenging activity at 100 uM after 10 mins relative to control; type: functional; method in brief: as §1
[10] = Antioxidant activity assessed as NADH oxidation-induced superoxide radical scavenging activity at 25 uM after 20 mins relative to control; type: functional; method in brief: as §3
[11] = test system: Radical scavenging activity; experiment: Antioxidant activity assessed as DPPH free radical scavenging activity at 500 uM after 10 mins relative to control; type: functional; method in brief: as §1
Plasma [12] = experiment: Antioxidant activity in human plasma assessed as inhibition of Fe2+-induced lipid hydroperoxidation at 25 uM after 2 hrs by FOX assay relative to control; type: functional, cell-free
CYP450 = experiment: Inhibition of rat spleen microsomal CYP450 assessed as reduction of NADPH dependent cytochrome c at 500 uM; type: ADME; details: spleen microsomes, probe cytochrome c
Method in brief: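 Rat spleen microsomal P450 activity measured as NADPH-dependent cytochrome c reduction. Incubation 15 min at 25 °C with or without compound, range 5–500.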

Sequence of Nitric oxide synthase 1 (P29476 whole entry): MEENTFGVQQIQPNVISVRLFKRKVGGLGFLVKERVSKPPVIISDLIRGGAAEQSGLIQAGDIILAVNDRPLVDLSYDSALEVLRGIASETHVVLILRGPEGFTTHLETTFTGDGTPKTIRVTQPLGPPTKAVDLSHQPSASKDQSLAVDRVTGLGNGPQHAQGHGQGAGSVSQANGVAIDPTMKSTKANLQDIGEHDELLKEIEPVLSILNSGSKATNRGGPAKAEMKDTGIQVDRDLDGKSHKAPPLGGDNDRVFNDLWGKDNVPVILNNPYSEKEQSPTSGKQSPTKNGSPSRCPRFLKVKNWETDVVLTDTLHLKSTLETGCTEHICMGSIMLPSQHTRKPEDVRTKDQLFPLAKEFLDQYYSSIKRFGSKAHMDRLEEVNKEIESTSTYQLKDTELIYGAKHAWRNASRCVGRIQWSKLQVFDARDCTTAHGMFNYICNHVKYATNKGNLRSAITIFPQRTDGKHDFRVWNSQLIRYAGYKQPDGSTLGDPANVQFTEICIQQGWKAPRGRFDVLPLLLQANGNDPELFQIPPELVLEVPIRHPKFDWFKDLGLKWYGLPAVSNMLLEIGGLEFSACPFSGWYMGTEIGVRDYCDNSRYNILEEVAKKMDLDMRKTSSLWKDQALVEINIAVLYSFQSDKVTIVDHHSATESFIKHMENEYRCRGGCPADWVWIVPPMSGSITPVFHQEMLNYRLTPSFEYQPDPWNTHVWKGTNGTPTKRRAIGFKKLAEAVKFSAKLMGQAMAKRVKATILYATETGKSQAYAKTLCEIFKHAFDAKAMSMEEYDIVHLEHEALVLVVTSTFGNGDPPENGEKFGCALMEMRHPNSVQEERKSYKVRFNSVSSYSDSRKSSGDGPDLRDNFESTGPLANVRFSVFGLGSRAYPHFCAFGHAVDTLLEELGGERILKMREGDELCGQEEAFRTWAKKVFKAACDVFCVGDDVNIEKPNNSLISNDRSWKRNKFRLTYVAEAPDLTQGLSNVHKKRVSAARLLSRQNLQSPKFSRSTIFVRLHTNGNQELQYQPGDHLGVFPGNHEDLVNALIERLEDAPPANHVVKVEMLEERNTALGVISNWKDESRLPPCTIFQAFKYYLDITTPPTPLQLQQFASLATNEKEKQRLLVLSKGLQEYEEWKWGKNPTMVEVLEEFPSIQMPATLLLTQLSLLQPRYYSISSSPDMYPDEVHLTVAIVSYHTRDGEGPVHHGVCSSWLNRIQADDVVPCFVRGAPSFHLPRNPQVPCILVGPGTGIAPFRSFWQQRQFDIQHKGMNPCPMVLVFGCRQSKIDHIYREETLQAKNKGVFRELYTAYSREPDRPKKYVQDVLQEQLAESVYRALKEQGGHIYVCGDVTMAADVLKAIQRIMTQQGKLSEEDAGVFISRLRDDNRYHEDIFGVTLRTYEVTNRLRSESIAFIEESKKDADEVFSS

Compound: CCCc1nccn1CC(=O)c1ccc([N+](=O)[O-])cc1
Activity [1]: 25% | inhibition (Plasma [2]): 44% | Activity [3]: 34% | Ki (Nitric oxide synthase 1): 40 µM | Ki (Nitric oxide synthase 3): 45 µM | IC50 (Plasma [4]): > 100 µM | Activity [5]: Dose-dependent effect | IC50 [5]: 262 µM | Activity [6]: 62% | Activity [7]: Dose-dependent effect | IC50 [7]: 38 µM | inhibition (Plasma [8]): 31% | Activity [9]: 35% | Activity [10]: 22% | Activity [11]: 56% | inhibition (Plasma [12]): 30%

Compound: CC(C)c1nccn1CC(=O)c1ccc([N+](=O)[O-])cc1
Ki (Nitric oxide synthase 1): 22.5 µM | Ki (Nitric oxide synthase 3): 500 µM | IC50 (Plasma [4]): > 100 µM | IC50 [5]: 230 µM | IC50 [7]: 185 µM

Compound: CC(C)c1nccn1CC(=O)c1ccccc1
Ki (Nitric oxide synthase 1): 750 µM

Compound: O=C(Cn1cnc(-c2ccccc2)c1-c1ccccc1)c1ccc([N+](=O)[O-])cc1
Ki (Nitric oxide synthase 1): 36.3 µM | Ki (Nitric oxide synthase 3): 25 µM

Compound: Cc1ccnn1CC(=O)c1ccc([N+](=O)[O-])cc1
Ki (Nitric oxide synthase 1): 63 µM | Ki (Nitric oxide synthase 3): 30 µM

Compound: CC(C)c1nccn1CC(=O)c1ccc(Br)cc1
Ki (Nitric oxide synthase 1): 450 µM

Compound: O=C(Cn1cnc2ccccc21)c1ccccc1
Ki (Nitric oxide synthase 1): 480 µM

Compound: Cc1cc(C)n(CC(=O)c2ccc([N+](=O)[O-])cc2)n1
Ki (Nitric oxide synthase 1): 65 µM | Ki (Nitric oxide synthase 3): 90 µM

Compound: Cc1cncn1CC(=O)c1ccc([N+](=O)[O-])cc1
Ki (Nitric oxide synthase 1): 90 µM | Ki (Nitric oxide synthase 3): 45 µM

Compound: Cc1nccn1CC(=O)c1ccc([N+](=O)[O-])cc1
Ki (Nitric oxide synthase 1): 74 µM | Ki (Nitric oxide synthase 3): > 2000 µM | IC50 (Plasma [4]): 1.75 µM | IC50 [5]: 165 µM | IC50 [7]: 70 µM

Compound: O=C(Cn1cnc([N+](=O)[O-])c1)c1ccc([N+](=O)[O-])cc1
Ki (Nitric oxide synthase 1): 120 µM | Ki (Nitric oxide synthase 3): 120 µM

Compound: O=C(Cn1cnc2ncccc21)c1ccc([N+](=O)[O-])cc1
Ki (Nitric oxide synthase 1): 35.8 µM | Ki (Nitric oxide synthase 3): 45 µM

Compound: O=C(Cn1ccnc1)c1ccc([N+](=O)[O-])cc1
Ki (Nitric oxide synthase 1): 105 µM | Ki (Nitric oxide synthase 3): > 5000 µM | IC50 (Plasma [4]): 18 µM | IC50 [5]: 415 µM | IC50 [7]: 165 µM

Compound: Cc1cn(CC(=O)c2ccc([N+](=O)[O-])cc2)cn1
inhibition at 500 µM (CYP450): 13% | Activity [1]: 12% | inhibition (Plasma [2]): 69% | Activity [3]: 23% | Ki (Nitric oxide synthase 1): 85 µM | Ki (Nitric oxide synthase 3): > 2000 µM | IC50 (Plasma [4]): 10 µM | Activity [5]: Dose-dependent effect | IC50 [5]: > 500 µM | Activity [6]: 56% | Activity [7]: Dose-dependent effect | IC50 [7]: 66 µM | inhibition (Plasma [8]): 65% | Activity [9]: 17% | Activity [10]: 20% | Activity [11]: 41% | inhibition (Plasma [12]): 53%

Compound: Cc1nccn1CC(=O)c1ccc(Br)cc1
Ki (Nitric oxide synthase 1): 620 µM

Compound: CCc1nc(C)cn1CC(=O)c1ccc([N+](=O)[O-])cc1
Ki (Nitric oxide synthase 1): 75 µM | Ki (Nitric oxide synthase 3): 75 µM

Compound: Cc1cc2ncn(CC(=O)c3ccc([N+](=O)[O-])cc3)c2cc1C
Activity [1]: 11% | Activity [3]: 37% | Ki (Nitric oxide synthase 1): 13.8 µM | Ki (Nitric oxide synthase 3): 37.5 µM | Activity [5]: Dose-dependent effect | IC50 [5]: > 500 µM | Activity [6]: 45% | Activity [7]: Dose-dependent effect | IC50 [7]: > 100 µM | Activity [9]: 19% | Activity [10]: 0% | Activity [11]: 45%

Compound: O=C(Cn1ccnc1)c1ccc(S(=O)(=O)C(F)(F)F)cc1
Ki (Nitric oxide synthase 1): 450 µM

Compound: Cc1nccn1CC(=O)c1ccccc1
Ki (Nitric oxide synthase 1): > 500 µM

Second part, led by results:

Ki (Nitric oxide synthase 1): 40 µM | Ki (Nitric oxide synthase 3): 37.5 µM
Compound: O=C(Cn1ccnc1-c1ccccc1)c1ccc([N+](=O)[O-])cc1

Ki (Nitric oxide synthase 1): 45 µM | Ki (Nitric oxide synthase 3): 70 µM
Compound: O=C(Cn1cnc(-c2ccccc2)c1)c1ccc([N+](=O)[O-])cc1

Ki (Nitric oxide synthase 1): 31.7 µM | Ki (Nitric oxide synthase 3): 70.2 µM
Compound: O=C(Cn1cnc2cccnc21)c1ccc([N+](=O)[O-])cc1

Ki (Nitric oxide synthase 1): 32.5 µM | Ki (Nitric oxide synthase 3): 60 µM
Compound: O=C(Cn1cc2ccccc2n1)c1ccc([N+](=O)[O-])cc1

Ki (Nitric oxide synthase 1): 230 µM
Compound: O=C(Cn1cccc1)c1ccc([N+](=O)[O-])cc1

Ki (Nitric oxide synthase 1): 22.5 µM | Ki (Nitric oxide synthase 3): 30 µM
Compound: O=C(Cn1nc2ccccc2n1)c1ccc([N+](=O)[O-])cc1

Ki (Nitric oxide synthase 1): 12.5 µM | Ki (Nitric oxide synthase 3): 32.5 µM | IC50 (Plasma [4]): 17 µM | IC50 [5]: > 500 µM | IC50 [7]: 85 µM
Compound: O=C(Cn1nnc2ccccc21)c1ccc([N+](=O)[O-])cc1
Activity [1]: 14% | inhibition (Plasma [2]): 57% | Activity [3]: 35% | Activity [5]: Dose-dependent effect | Activity [6]: 51% | Activity [7]: Dose-dependent effect | inhibition (Plasma [8]): 48% | Activity [9]: 21% | Activity [10]: 26% | Activity [11]: 31% | inhibition (Plasma [12]): 37%

Ki (Nitric oxide synthase 1): 46.6 µM | Ki (Nitric oxide synthase 3): 2.75 µM
Compound: O=C(Cn1cnc2ccccc21)c1ccc([N+](=O)[O-])cc1

Ki (Nitric oxide synthase 1): 47.5 µM | Ki (Nitric oxide synthase 3): 40 µM
Compound: O=C(Cn1cncn1)c1ccc([N+](=O)[O-])cc1

Ki (Nitric oxide synthase 1): 66.2 µM | Ki (Nitric oxide synthase 3): 75 µM
Compound: O=C(Cn1cc2cccc([N+](=O)[O-])c2n1)c1ccc([N+](=O)[O-])cc1

Ki (Nitric oxide synthase 1): 40 µM | Ki (Nitric oxide synthase 3): 60 µM
Compound: O=C(Cn1cccn1)c1ccc([N+](=O)[O-])cc1
